Measurements from different studies.
Compare with care: the assays were run in different laboratories.
EGFR del747-752/P753S: Epidermal growth factor receptor (EGFR, Homo sapiens, UniProt P00533, del747-752/P753S)
EGFR G719S: Epidermal growth factor receptor (EGFR, Homo sapiens, UniProt P00533, G719S)
EGFR: Epidermal growth factor receptor (EGFR, Homo sapiens, UniProt P00533)
EGFR G719C: Epidermal growth factor receptor (EGFR, Homo sapiens, UniProt P00533, G719C)
EGFR A750P/del747-749: Epidermal growth factor receptor (EGFR, Homo sapiens, UniProt P00533, A750P/del747-749)
EGFR T790M: Epidermal growth factor receptor (EGFR, Homo sapiens, UniProt P00533, T790M)
EGFR del746-750: Epidermal growth factor receptor (EGFR, Homo sapiens, UniProt P00533, del746-750)

Compound	target	effect on	method	tested at	remaining binding [%]
FC(F)(F)c1ccc2c(c1)nc(-c1cccnc1)n2C1CC1	EGFR del747-752/P753S	cell-free assay	competition with immobilised ligand	1 µM	100
CN1CCN(c2ccc(Nc3nccc(-c4cccc([N+](=O)[O-])c4)n3)cc2C(F)(F)F)CC1	EGFR G719S	binding	–	10 µM	98
O=C(c1ccc(Nc2ncc(Cl)c(-c3ccc(Cl)s3)n2)cc1)N1CCC(N2CCCC2)CC1	Epidermal growth factor receptor (EGFR, Homo sapiens, UniProt P00533, del752-759)	binding	competition with immobilised ligand	1 µM	96
CN(C)C(=O)Cn1cc(-c2nc([C@@](C)(c3ccc(-c4cnc(N)nc4)cc3)C3CC3)no2)cn1	EGFR	cell-free assay	competition with immobilised ligand	1 µM	93
CN(CCCC(F)(F)F)c1nccc(-c2cnn3ncccc23)n1	Epidermal growth factor receptor (EGFR, Homo sapiens, UniProt P00533, L861Q)	binding	–	1 µM	73
O=C(NCCCN1CCOCC1)c1ccc(Nc2nccc(-c3cc4ccccc4s3)n2)cc1	EGFR G719C	binding	competition with immobilised ligand	1 µM	99
COc1ccc2c(O[C@@H]3C[C@H]4C(=O)N[C@]5(C(=O)O)CC5/C=C\CCCCC[C@H](NC(=O)OC5CCCC5)C(=O)N4C3)cc(-c3csc(NC(=O)C(C)C)n3)nc2c1C (some centres unmarked)	EGFR del747-752/P753S	cell-free assay	competition with immobilised ligand	1 µM	81
CN(C)c1ncc(F)c(-c2cnn3ncccc23)n1	EGFR G719S	binding	–	1 µM	100
COc1cc(-c2cn(C3CCc4c(F)cccc4N(CC(F)(F)F)C3=O)nn2)ccc1-n1cnc(C)c1 (centres unmarked)	EGFR A750P/del747-749	cell-free assay	competition with immobilised ligand	1 µM	100
N[C@@H]1CCN(c2nccc(-c3cnn4ncccc34)n2)C1	EGFR T790M	binding	–	1 µM	100
O=C(c1ccc(Nc2ncc(Cl)c(-c3cc4ccccc4s3)n2)cc1)N1CCC(N2CCCC2)CC1	Epidermal growth factor receptor (EGFR, Homo sapiens, UniProt P00533, L858R)	binding	competition with immobilised ligand	1 µM	81
COc1ccnn2ncc(-c3ccnc(N(C)C)n3)c12	EGFR del746-750	binding	–	1 µM	97
O=C(Nc1cccnn1)N1CC(C/C=C/c2cncc(Oc3ccc(C(F)(F)F)cn3)n2)C1	EGFR G719C	cell-free assay	competition with immobilised ligand	1 µM	100
Nc1ncc2c(n1)-c1c([nH]c3ccc(C#CC4CC4)cc13)CCCC2	EGFR T790M	binding	competition with immobilised ligand	1 µM	86
CC1CCCN1c1nccc(-c2cnn3ncccc23)n1 (centres unmarked)	EGFR del746-750	binding	–	1 µM	75
CCN1CCN(Cc2ccc(C(=O)Nc3ccc(C)c(Oc4ccc5c(c4)CC(=O)N5)c3)cc2C(F)(F)F)CC1	EGFR G719S	binding	competition with immobilised ligand	1 µM	80
CC(=O)N1CCC(c2ccc(C(=O)NC(=N)N)cc2C(F)(F)F)CC1	Epidermal growth factor receptor (EGFR, Homo sapiens, UniProt P00533, del747-750/T751S)	cell-free assay	competition with immobilised ligand	1 µM	100
O=C(NCC1CCOCC1)c1n[nH]cc1NC(=O)c1c(F)cccc1F	EGFR A750P/del747-749	binding	competition with immobilised ligand	1 µM	96
c1cncc(-c2cccc(Nc3nccc(NC4CCCCC4)n3)c2)c1	Epidermal growth factor receptor (EGFR, Homo sapiens, UniProt P00533, L858R/T790M)	binding	competition with immobilised ligand	10 µM	29
CO[C@@H](C)c1c(Nc2ccc([C@H](N(C)C(=O)C3CCS(=O)(=O)CC3)C(F)(F)F)cc2)cnc2cc(Cl)nn12	EGFR A750P/del747-749	cell-free assay	competition with immobilised ligand	1 µM	99
CN(C)c1nccc(-c2cnn3ncccc23)n1	EGFR	binding	–	1 µM	100
COc1cnc(Nc2cccc(S(N)(=O)=O)c2)nc1N1CCN(c2ccccc2)C(=O)C1	EGFR A750P/del747-749	binding	competition with immobilised ligand	1 µM	92
O=C(c1ccc(Nc2nccc(-c3cc4ccccc4s3)n2)cc1)N1CCC(N2CCCC2)CC1	EGFR G719S	binding	competition with immobilised ligand	1 µM	94
